The values below come from ChEMBL document CHEMBL1139997, “Structural basis for the activity of the RSK-specific inhibitor, SL0101” (Bioorg Med Chem, 2007).

Usually IC50 stands for the concentration needed to halve the response being measured. Read a low IC50 as greater potency in that assay. What is called inhibition is how much of the control response was suppressed.

A short description of data set [1]: Inhibition of RSK expressed in SF9 cells. Set-up: species or system Homo sapiens.
Data set [2] concerns MCF7. In words: Inhibition of RSK mediated mitogen-induced p140 phosphorylation in MCF7 cells pretreated at 75 uM. The settings on record: Homo sapiens. In kind it is cell-based. In a few lines: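 MCF-7 cells were seeded at 3×10^5 per well and serum-starved 24 h. They were pre-incubated with inhibitor or vehicle (2 h per legend; methods state 4 h), then given 500 nM PMA or vehicle for 20 min. Cells were lysed in boiling SDS buffer without DTT, and lysates were normalized for total protein before immunoblotting for phospho-p140.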

For another data set, the species on record is Homo sapiens. In words: Inhibition of RSK activity at 75 uM.
Data set [3] has as its system MCF7. In words: Antiproliferative activity against human MCF7 cells at 75 uM after 48 hrs. In kind it is functional, cell-based. In a few lines: (§1)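 MCF-7 or MCF-10A cells were seeded at 5000 per well in ATCC-recommended medium. After 24 h the medium was replaced with medium containing compound or vehicle. Viability was read 48 h later by luminescent cell-viability reagent. Results are fold proliferation as % of vehicle-treated cells, mean of n = 2 in quadruplicate ± SD. EC50 was obtained by best-fit curve analysis.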

Data set [4] is described as follows: Growth inhibition of human MCF10A cells at 75 uM 48 hrs. In kind it is cell-based, MCF-10A. In outline:
as §1

Data set [5] has as its system MCF7. In words: Antiproliferative activity against human MCF7 cells at 100 uM after 48 hrs. In kind it is functional. In a few lines:
as §1

Data set [6] concerns MCF7. In words: Antiproliferative activity against human MCF7 cells after 48 hrs. In kind it is functional, cell-based. In a few lines: as §1
The nature of data set [7]: Inhibition of RSK expressed in SF9 cells at 10 uM. Particulars: Homo sapiens.
Data set [8] relates to MCF7. In words: Antiproliferative activity against human MCF7 cells at 15 uM. In kind it is functional. In outline:
as §1

Data set [9] is described as follows: Antiproliferative activity against human MCF10A cells at 15 uM. In kind it is cell-based. The settings on record: mcf-10a. In a few lines: as §1
The nature of data set [10]: Antiproliferative activity against human MCF10A cells up to 200 uM after 48 hrs. In kind it is cell-based. Particulars: mcf-10a. In outline: as §1
The test system of data set [11] is MCF7. In words: Antiproliferative activity against human MCF7 cells at >100 uM after 48 hrs. In kind it is functional, cell-based. In a few lines: as §1

Each structure is given as a SMILES string. Active and inactive are the calls of the source. No cut-off for these calls is given here.

Regarding `CC(=O)O[C@@H]1[C@@H](OC(C)=O)[C@@H](O)[C@H](Oc2c(-c3ccc(O)cc3)oc3cccc(O)c3c2=O)O[C@H]1C`, the midpoint of inhibition in data set [1], the IC50, lay at 1.56 µM. Besides, the result with MCF7 [2], in the data set listed under Homo sapiens and in the data set on MCF7 [3] was Active. This compound also gave an inhibition at 48 h, 75 µM in data set [4] of 25%.
For `CC(=O)O[C@@H]1[C@@H](OC(C)=O)[C@@H](O)[C@H](Oc2c(-c3ccccc3)oc3cccc(O)c3c2=O)O[C@H]1C`, the half-inhibitory concentration (IC50) in data set [1] was determined as 13.2 µM. For the same compound, the inhibition in the data set on MCF7 [2] was determined as 50%. For the same compound, the result in the data set filed under Homo sapiens and in the data set on MCF7 [3] was Active. This compound also showed an inhibition at 48 h, 75 µM in [4] of 25%.
Compound `CC(=O)O[C@@H]1[C@@H](OC(C)=O)[C@@H](O)[C@H](Oc2c(-c3ccc(O)cc3)oc3cc(O)ccc3c2=O)O[C@H]1C` displayed an IC50 in data set [1] of 24.6 µM. In the data set on MCF7 [5], this compound had an Activity of 50%.
As for `C[C@@H]1O[C@@H](Oc2c(-c3ccc(O)cc3)oc3cc(O)cc(O)c3c2=O)[C@H](O)[C@H](O)[C@H]1O` [AFZELIN], the IC50 in data set [1] amounted to 4.37 µM. In the data set on MCF7 [6], the result was inactive.
`COc1ccc(-c2oc3cc(OC)cc(OC)c3c(=O)c2O[C@@H]2O[C@@H](C)[C@H](OC(C)=O)[C@@H](OC(C)=O)[C@H]2O)cc1`: the outcome in [1] (Homo sapiens) was inactive.
With `CCO[C@@H]1[C@@H](OCC)[C@@H](O)[C@H](Oc2c(-c3ccc(O)cc3)oc3cc(O)cc(O)c3c2=O)O[C@H]1C`, the concentration for half-maximal inhibition (IC50) in data set [1] came to 0.129 µM.
In data set [7], `CC(=O)Oc1ccc(-c2oc3cc(OC(C)=O)cc(OC(C)=O)c3c(=O)c2O[C@@H]2O[C@@H](C)[C@H](OC(C)=O)[C@@H](OC(C)=O)[C@H]2OC(C)=O)cc1` came in with an inhibition of 50%. Besides, the Activity is recorded as 50% with MCF7 [8] and “Not Active” in data set [9].
For `CC(=O)O[C@@H]1[C@@H](OC(C)=O)[C@@H](O)[C@H](Oc2c(-c3ccc(O)cc3)oc3cc(O)cc(O)c3c2=O)O[C@H]1C`, the Activity result in [10] is given as “Not Active”. The result in the data set with MCF7 [11] was Active.
